The record followed here is ChEMBL document CHEMBL3233000, “Cytotoxic ent-kaurane diterpenoids from Isodon wikstroemioides” (J Nat Prod, 2014).

Molecules are shown by their SMILES.

Format in all cases: functional, cell-based
One experiment relates to MCF7. Put plainly: Cytotoxicity against human MCF7 cells assessed as growth inhibition after 48 hrs by MTS assay. Particulars: MCF7, 48 h. The essentials:
(§1)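 Cell lines from ATCC, grown in RPMI-1640 or DMEM with 10% FBS at 37 °C, 5% CO2. Cells seeded, incubated 12 h at 37 °C, then screened at 40 μM for 48 h with MTS read-out. Where growth inhibition reached 50%, retested at 0.064, 0.32, 1.6, 8 and 40 μM in triplicate. Cisplatin and paclitaxel were positive controls. IC50 by Reed and Muench method.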
In general terms: Tetrazolium assays rely on reduction of a dye to a coloured formazan, in cell work by metabolically active cells.

In a further experiment the test system is HL-60. Put plainly: Cytotoxicity against human HL60 cells assessed as growth inhibition after 48 hrs by MTS assay. The note with it: HL-60, 48 h. The essentials: as §1
Another experiment concerns RAW264.7. Description: Inhibition of nitric oxide production in LPS-stimulated mouse RAW264.7 cells after 18 hrs by griess reagent based plate reader analysis. The note with it: RAW264.7, 18 h. A digest of the protocol:
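RAW264.7 macrophages seeded at 2 × 10^5 cells/well. Treated with serial dilutions (top concentration 25 μM), then stimulated with LPS 1 μg/mL for 18 h. Supernatant NO measured with Griess reagents, absorbance 550 nm. MG-132 was the positive control. Viability was checked in parallel by MTT (595 nm) to exclude cytotoxic interference.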
In general terms: Griess reagent forms a coloured azo dye with nitrite.

The next experiment has as its system A549. Put plainly: Cytotoxicity against human A549 cells assessed as growth inhibition after 48 hrs by MTS assay. Particulars: A549, 48 h. A digest of the protocol:
as §1

A further experiment deals with SMMC-7721. Put plainly: Cytotoxicity against human SMMC7721 cells assessed as growth inhibition after 48 hrs by MTS assay. The note with it: SMMC-7721, 48 h. A digest of the protocol:
as §1

A further experiment has as its system SW480. Put plainly: Cytotoxicity against human SW480 cells assessed as growth inhibition after 48 hrs by MTS assay. Particulars: SW480, 48 h. A digest of the protocol:
as §1

Take `C=C1C(=O)[C@]23C[C@H]1CC[C@H]2[C@]1(CO)CCC[C@](C)(CO)[C@H]1C[C@H]3O`: the concentration for half-maximal inhibition (IC50) (usually the point on the concentration scale where inhibition reaches its midpoint) in the experiment on MCF7 was 7.3 µM; in the experiment with HL-60, over 10 µM; in the experiment with RAW264.7 it was 2.8 µM; with A549 it was over 10 µM; with SMMC-7721 it was 7.1 µM; with SW480, 4 µM.

As for `C=C1[C@@H]2C[C@H](O)[C@H]3[C@]4(C)[C@@H](OC(C)=O)C[C@H](O)C(C)(C)[C@H]4[C@@H](OC(C)=O)[C@H](OC(C)=O)[C@]3(C2)[C@@H]1O` [NERVONIN G], the IC50 in the experiment with MCF7, with HL-60, with A549, with SMMC-7721 and in the experiment with SW480 was over 10 µM in each case.

In the case of `C=C1C(=O)[C@]23[C@H](O)[C@H]1[C@@H](O)[C@H](O)[C@H]2[C@]1(C)CCCC(C)(C)[C@H]1C[C@H]3OC(C)=O`, the IC50 was over 10 µM with MCF7; 8.8 µM in the experiment with HL-60; 7.2 µM in the experiment with RAW264.7; over 10 µM in the experiment on A549; 5.8 µM in the experiment with SMMC-7721; 4.7 µM with SW480.

Take `C=C1C(=O)[C@@]23CC[C@H]4[C@@](C)(CCC[C@]4(C)C=O)[C@@H]2C[C@H](O)[C@@H]1[C@H]3O`: the IC50 was determined as 1.7 µM in the experiment on MCF7; 3.2 µM with HL-60; 1.9 µM with RAW264.7; 0.9 µM with A549; 1.4 µM in the experiment on SMMC-7721; 1 µM in the experiment with SW480.

In the case of `C=C1C(=O)[C@@]23CC[C@@H]4[C@@](C)(CO)[C@H](O)CC[C@@]4(C)[C@@H]2C[C@H](O)[C@@H]1C3`, the IC50 in the experiment on MCF7 is 4.8 µM; with HL-60, 4.1 µM; in the experiment on RAW264.7, 4.7 µM; in the experiment on A549 it was 3.7 µM; with SMMC-7721, 4.1 µM; in the experiment on SW480 it was 2.7 µM.

Take `C=C1C(=O)[C@]23[C@H](O)[C@H]1[C@@H](O)C[C@H]2[C@]1(C)CCC[C@](C)(COC(C)=O)[C@H]1C[C@H]3OC(C)=O`: the IC50 in the experiment with MCF7 amounted to 1.6 µM; in the experiment on HL-60, 2.9 µM; in the experiment with RAW264.7, 5 µM; with A549 it was 2.7 µM; with SMMC-7721 it was 3.5 µM; with SW480 it was 0.9 µM.

In the case of `C=C1C(=O)[C@@]23[C@H](O)C[C@@H]4C(C)(C)CCC[C@@]4(C)[C@@H]2[C@@H](O)C[C@@H]1[C@H]3O` [PHYLLOSTACHYSIN F], the IC50 in the experiment with MCF7 came out at 1.5 µM; in the experiment on HL-60, 3.3 µM; in the experiment on RAW264.7 it was 1 µM; with A549, 2.3 µM; in the experiment with SMMC-7721, 2.1 µM; in the experiment on SW480 it was 1.1 µM.

As for `C=C1[C@@H]2C[C@H](OC(C)=O)[C@H]3[C@]4(C)[C@@H](OC(C)=O)C[C@H](O)C(C)(C)[C@H]4C(=O)[C@H](O)[C@]3(C2)[C@@H]1O` [NERVONIN E], the half-inhibitory concentration (IC50) in the experiment with MCF7, in the experiment on HL-60, in the experiment on A549, with SMMC-7721 and in the experiment on SW480 was over 10 µM each time.

Take `C=C1C(=O)[C@@]23[C@H](O)C[C@@H]4C(C)(C)CCC[C@@]4(C)[C@@H]2C[C@H](O)[C@@H]1[C@H]3O` [ISOSCOPARIN L]: the IC50 in the experiment with MCF7 is 0.4 µM; with HL-60, 0.5 µM; with RAW264.7, 0.8 µM; in the experiment with A549, 0.8 µM; with SMMC-7721, 1.2 µM; in the experiment with SW480, 0.6 µM.

As to `C=C1C(=O)[C@@]23[C@H](O)C[C@@H]4C(C)(C)[C@H](O)CC[C@@]4(C)[C@@H]2[C@@H](O)[C@H](O)[C@@H]1[C@H]3O`, the IC50 in the experiment with MCF7, in the experiment with HL-60, in the experiment on A549, with SMMC-7721 and in the experiment with SW480 was over 10 µM in each case.

With `C=C1C(=O)[C@@]23[C@H](O)C[C@@H]4C(C)(C)CCC[C@@]4(C)[C@@H]2[C@@H](O)[C@H](O)[C@@H]1[C@H]3OC(C)=O` [RABDOKUNMIN A], the concentration for half-maximal inhibition (IC50) in the experiment on MCF7 is over 10 µM; in the experiment with HL-60, 8.8 µM; in the experiment on RAW264.7 it was 7.2 µM; in the experiment with A549, over 10 µM; in the experiment with SMMC-7721, 5.8 µM; in the experiment with SW480, 4.7 µM.

For the compound `C=C1C(=O)[C@@]23CC[C@@H]4[C@@](C)(CO)CCC[C@@]4(C=O)[C@@H]2CC[C@@H]1[C@H]3O`, the IC50 is over 10 µM with MCF7; over 10 µM in the experiment on HL-60; 9.9 µM with RAW264.7; over 10 µM with A549; over 10 µM in the experiment with SMMC-7721; over 10 µM with SW480.

As for `C=C1C(=O)[C@@]23[C@H](O)C[C@@H]4[C@@](C)(CO)[C@H](O)CC[C@@]4(C)[C@@H]2C[C@H](O)[C@@H]1[C@H]3O`, the IC50 in the experiment with MCF7, in the experiment on HL-60, in the experiment on A549, in the experiment with SMMC-7721 and with SW480 was over 10 µM each time.

Turning to `C=C1C(=O)[C@@]23[C@H](O)C[C@@H]4[C@@](C)(CO)[C@@H](O)CC[C@@]4(C)[C@@H]2CC(=O)[C@@H]1[C@H]3O`, the IC50 in the experiment on MCF7, with HL-60, with A549, with SMMC-7721 and in the experiment on SW480 was over 10 µM throughout.

For `C=C1C(=O)[C@@]23[C@H](O)C[C@@H]4[C@@](C)(CO)CCC[C@@]4(C)[C@@H]2[C@@H](O)C[C@@H]1[C@H]3O` [RABDOKUNMIN D], the IC50 in the experiment on MCF7, in the experiment with HL-60, in the experiment with A549, in the experiment with SMMC-7721 and in the experiment on SW480 was over 10 µM each time.

For the compound `C=C1[C@@H]2CC[C@H]3[C@]4(C)CCC(=O)[C@](C)(CO)[C@H]4CC[C@]3(C2)[C@@H]1O`, the IC50 with MCF7, in the experiment on HL-60, with A549, with SMMC-7721 and with SW480 was over 10 µM throughout.

Take `C=C1[C@@H]2C[C@H](OC(C)=O)[C@H]3[C@]4(C)[C@@H](OC(C)=O)C[C@H](O)C(C)(C)[C@H]4C(=O)[C@H](OC(C)=O)[C@]3(C2)[C@@H]1O` [ADENANTHIN J]: the IC50 in the experiment on MCF7, with HL-60, in the experiment with A549, in the experiment with SMMC-7721 and in the experiment with SW480 was over 10 µM in each case.

Take `C=C1C(=O)[C@@]23[C@H](O)C[C@@H]4C(C)(C)CCC[C@@]4(C)[C@@H]2[C@@H](O)[C@H](O)[C@@H]1[C@H]3O` [RABDOLOXIN B]: the IC50 amounted to 3 µM in the experiment with MCF7; 2.9 µM with HL-60; 1.9 µM in the experiment on RAW264.7; 4.4 µM in the experiment with A549; 3.4 µM in the experiment with SMMC-7721; 2.4 µM in the experiment on SW480.

For the compound `C=C1[C@H]2C[C@@]3(CC[C@@H]4[C@@](C)(CO)CCC[C@@]4(C)[C@@H]3C[C@@H]2O)[C@@H]1O`, the IC50 in the experiment on MCF7 was over 10 µM; with HL-60 it was over 10 µM; in the experiment with RAW264.7 it was 23.9 µM; in the experiment with A549, over 10 µM; with SMMC-7721, over 10 µM; with SW480, over 10 µM.

As for `C=C1C(=O)[C@@]23[C@H](O)C[C@@H]4[C@@](C)(CO)CCC[C@@]4(CO)[C@@H]2C[C@H](O)[C@@H]1[C@H]3O`, the IC50 with MCF7, in the experiment with HL-60, in the experiment on A549, with SMMC-7721 and with SW480 was over 10 µM throughout.

For the compound `CC(=O)O[C@H]1C(=O)[C@@]2(C)[C@H]([C@H](OC(=O)c3ccccc3)[C@]3(O)C[C@H](OC(=O)[C@H](O)[C@@H](NC(=O)c4ccccc4)c4ccccc4)C(C)=C1C3(C)C)[C@]1(OC(C)=O)CO[C@@H]1C[C@@H]2O` [PACLITAXEL], the IC50 in the experiment with MCF7, in the experiment on HL-60, in the experiment with A549, with SMMC-7721 and in the experiment with SW480 was under 0.008 µM in each case.

For `C=C1[C@H]2[C@@H](O)[C@@]3([C@H](O)C[C@@H]4[C@@](C)(CO)CCC[C@@]4(C)[C@@H]3C[C@@H]2O)[C@@H]1O`, the IC50 in the experiment on MCF7, with HL-60, with A549, in the experiment on SMMC-7721 and in the experiment with SW480 was over 10 µM in each case.

With `C=C1[C@@H]2C[C@H](OC(C)=O)[C@H]3[C@]4(C)[C@@H](OC(C)=O)C[C@H](O)C(C)(C)[C@H]4C(=O)[C@H](O)[C@]3(C2)[C@@H]1OC(C)=O` [ADENANTHIN K], the IC50 with MCF7, in the experiment on HL-60, in the experiment with A549, in the experiment with SMMC-7721 and in the experiment on SW480 was over 10 µM throughout.

As to `C=C1[C@H]2[C@@H](O)[C@@]3([C@H](O)C[C@@H]4[C@@](C)(CO)CCC[C@@]4(C)[C@@H]3C[C@@H]2O)[C@@H]1OC(C)=O` [ALBOPILOSIN B], the IC50 with MCF7, with HL-60, with A549, in the experiment with SMMC-7721 and in the experiment on SW480 was over 10 µM throughout.
